Published values gathered from unrelated publications.
Protocols differ between the studies behind these lines.
ADORA3: Adenosine receptor A3 (ADORA3, Homo sapiens, UniProt P0DMS8)
Liver carboxylesterase: Liver carboxylesterase (Sus scrofa, UniProt Q29550)
HTR1E: 5-hydroxytryptamine receptor 1E (HTR1E, Homo sapiens, UniProt P28566)
DRD2: D(2) dopamine receptor (DRD2, Homo sapiens, UniProt P14416)

CCCCCC(C)N1CCCn2c1nc1c2c(=O)n(C)c(=O)n1C (stereo not shown)
Ki (ADORA3; ligand displacement; radioligand; cell membranes): > 10000 nM

CC/C=C\C/C=C\C/C=C\C/C=C\C/C=C\CCCC(=O)O
Ki (Liver carboxylesterase; enzyme activity; inhibitor; HPLC; pH 7.4): 340 nM

O=C1c2ccccc2CCN1CCCCN1CCN(c2cccc(Cl)c2Cl)CC1
Ki (HTR1E; ligand displacement; radioligand): 3450 nM

CCNC(=O)[C@H]1O[C@@H](n2cnc3c(N)nc(NN=CC4CCC=CO4)nc32)[C@H](O)[C@@H]1O (stereo partly shown)
Ki (ADORA3; ligand displacement; radioligand): 6.32 nM

CNC(=O)[C@@]12C[C@@H]1[C@@H](n1cnc3c(NCc4cccc(C#CCCCCc5cn(C67CC8CC(CC(C8)C6)C7)nn5)c4)nc(Cl)nc31)[C@H](O)[C@@H]2O
Ki (ADORA3; ligand displacement; radioligand; cell membranes): 21.8 nM

CCCCCCN1CCCn2c1nc1c2c(=O)n(C)c(=O)n1C
Ki (ADORA3; ligand displacement; radioligand; cell membranes): > 10000 nM

CC[C@H](C)[C@H](NC(=O)CN)C(=O)N[C@H](C(=O)N[C@@H](CC(N)=O)C(=O)N[C@H](C(=O)N[C@@H](CC(C)C)C(=O)N[C@@H](CCC(N)=O)C(=O)N[C@@H](CCCCN)C(=O)N[C@@H](Cc1ccc(O)cc1)C(=O)N[C@@H](Cc1ccc(O)cc1)C(=O)N[C@@H](CO)C(=O)N[C@@H](CCCNC(=N)N)C(=O)N[C@H](C(=O)N[C@@H](CCCNC(=N)N)C(=O)NCC(=O)NCC(=O)N[C@@H](CCCNC(=N)N)C(=O)N[C@@H](CO)C(=O)N[C@@H](C)C(=O)N[C@H](C(=O)N[C@@H](CC(C)C)C(=O)N[C@@H](CO)C(=O)N[C@H]1CSSC[C@@H](C(=O)N[C@@H](CCCNC(=N)N)C(=O)N[C@@H](CCCNC(=N)N)C(=O)N[C@@H](CCCCN)C(=O)N[C@@H](CCCCN)C(N)=O)NC(=O)[C@H](CO)NC(=O)[C@H](CCCCN)NC(=O)[C@H](CCCNC(=N)N)NC(=O)CNC(=O)[C@H](CCCNC(=N)N)NC(=O)[C@H]([C@@H](C)O)NC(=O)[C@H](CO)NC(=O)[C@H](CO)NC(=O)[C@H](CCCCN)NC(=O)CNC(=O)[C@H]([C@@H](C)CC)NC(=O)[C@H](CCC(N)=O)NC(=O)[C@H](CCC(=O)O)NC(=O)[C@H](CCC(=O)O)NC(=O)[C@H](CCCCN)NC(=O)[C@@H]2CCCN2C(=O)[C@H](CC(C)C)NC1=O)C(C)C)C(C)C)[C@@H](C)O)[C@@H](C)CC
Ki (Melanocyte-stimulating hormone receptor (MC1R, Homo sapiens, UniProt Q01726); ligand displacement in cells): 198 nM

CCCCN1CCC(COC(=O)c2ccc(N)c(OCF)c2)CC1
Ki (HTR1E; cell-free assay; radioligand): > 10000 nM

Oc1ccc(CCC2=NCCN2CCc2ccccc2)cc1
Ki (DRD2; ligand displacement; radioligand): 794 nM

CC(C)N1CCCn2c1nc1c2c(=O)n(C)c(=O)n1C
Ki (ADORA3; ligand displacement; radioligand; cell membranes): > 10000 nM

O=C1c2ccccc2CCCN1CCCCN1CCN(c2ccccn2)CC1
Ki (DRD2; ligand displacement; radioligand): 209 nM

CCCCC[C@H](O)/C=C/[C@H]1C=CC(=O)[C@@H]1C/C=C\CCCC(=O)O
Ki (Liver carboxylesterase; enzyme activity; inhibitor; HPLC; pH 7.4): 12000 nM

NCCCC[C@H](NC(=O)[C@@H]1CCCN1C(=O)[C@@H]1CSSC[C@H](N)C(=O)N[C@@H](Cc2ccc(O)cc2)C(=O)N[C@@H](Cc2ccccc2)C(=O)N[C@@H](CCC(N)=O)C(=O)N[C@@H](CC(N)=O)C(=O)N1)C(=O)NCC(N)=O
Ki (Vasopressin V2 receptor (AVPR2, Homo sapiens, UniProt P30518); ligand displacement; radioligand; cell membranes): 10 nM

C#CCNc1nc(Cl)nc2c1ncn2[C@H]1[C@H](O)[C@H](O)[C@]2(C(=O)NC)C[C@H]12
Ki (ADORA3; ligand displacement; radioligand; cell membranes): 1.5 nM

CC/C=C\C/C=C\C/C=C\C/C=C\C/C=C\C/C=C\CCC(=O)O
Ki (Liver carboxylesterase; enzyme activity; inhibitor; HPLC; pH 7.4): 3700 nM

CC(C)CCCC(C)N1CCCn2c1nc1c2c(=O)n(C)c(=O)n1C (stereo not shown)
Ki (ADORA3; ligand displacement; radioligand; cell membranes): 2570 nM

CCCC[C@H](NC(=O)[C@H](CO)NC(=O)[C@H](Cc1ccc(O)cc1)NC(=O)[C@H](CO)NC(C)=O)C(=O)N[C@@H](CCC(=O)O)C(=O)N[C@@H](Cc1c[nH]cn1)C(=O)N[C@@H](C)C(=O)N[C@@H](CCCNC(=N)N)C(=O)N[C@@H](Cc1c[nH]c2ccccc12)C(=O)NCC(=O)N[C@@H](CCCCN)C(=O)N1CCC[C@H]1C(=O)N[C@H](C(=O)NCC(=O)N[C@@H](CCCCN)C(=O)N[C@@H](CCCCN)C(=O)N[C@@H](CCCNC(=N)N)C(N)=O)C(C)C
Ki (Melanocortin receptor 3 (MC3R, Homo sapiens, UniProt P41968); ligand displacement in cells; radioligand): > 1000 nM

c1ccc(CCC2=NCCN2CCc2ccccc2)cc1
Ki (DRD2; ligand displacement; radioligand): > 10000 nM

CC(C)CN1CCCn2c1nc1c2c(=O)n(C)c(=O)n1C
Ki (ADORA3; ligand displacement; radioligand; cell membranes): > 10000 nM
